Assay results from ChEMBL document CHEMBL1817664, “Modulation of cell differentiation, proliferation, and tumor growth by dihydrobenzyloxopyrimidine non-nucleoside reverse transcriptase inhibitors” (2011).
The source made the active and inactive calls. The calls are words filed in the database; no cut-off is given here.

Columns and labels:
A-375 [1] = experiment: Antiproliferative activity against human A375 cells assessed as cell growth at 350 uM after 96 hrs by trypan blue assay; format: functional; conditions: A-375, 96 h, read-out: Activity
Method in brief: (§1)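 A375 melanoma cells were grown in DMEM with 10% FCS, 2 mM L-glutamine and penicillin/streptomycin at 37 °C in 5% CO2, and plated at (20–50) × 10^3 cells per 35 mm plate. Once adherent (56 h), compound in DMSO was added (DMSO 0.005% final), with fresh drug medium every 48 h. After 96 h, viable cells were counted twice by Coulter counter, with trypan blue exclusion. Results are % of DMSO control, pooled from three experiments.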

A-375 [2] = experiment: Antiproliferative activity against human A375 cells at 350 uM after 96 hrs by trypan blue assay; format: functional; method in brief: as §1
A-375 [3] = experiment: Induction of human A375 cell differentiation assessed as formation of vimentin intermediate filament at 20 uM after 96 hrs by immunofluorescence analysis; format: functional, cell-based
Method in brief: (§2)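 A375 cells cultured 96 h with drug, then fixed in 4% paraformaldehyde for 10 min and permeabilized in 0.2% Triton X-100/PBS for 5 min. Immunostained for tubulin and vimentin, nuclei counterstained with DAPI.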

A-375 [4] = experiment: Induction of human A375 cell differentiation assessed as microtubule reorganization at 20 uM after 96 hrs by immunofluorescence analysis; format: functional, cell-based; method in brief: as §2
A-375 [5] = experiment: Induction of apoptosis in human A375 cells seeded as low density at 20 uM after 96 hrs by propidium iodide staining-based FACS analysis
A-375 [6] = experiment: Induction of apoptosis in human A375 cells seeded as high density at 20 uM after 96 hrs by propidium iodide staining-based FACS analysis
A-375 [7] = experiment: Antiproliferative activity against human A375 cells assessed as cell growth at 25 uM after 96 hrs by trypan blue assay; format: functional; conditions: A-375, 96 h, read-out: Activity
Method in brief: (§3)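 A375 melanoma cells grown in DMEM with 10% FCS at 37 °C, 5% CO2; compounds added in DMSO after 56 h (DMSO 0.005% final for controls). Medium with drug renewed every 48 h. After 96 h, cells harvested and Coulter-counted, with trypan blue exclusion for viability. Counts given as % of DMSO controls; data pooled from three experiments.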

A-375 [8] = experiment: Antiproliferative activity against human A375 cells at 20 uM after 96 hrs by trypan blue assay; format: functional
Method in brief: (§4)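 A375 cells plated at (20-50) × 10^3 per 35 mm dish in DMEM/10% FCS. Drug in DMSO added, renewed every 48 h; DMSO alone for controls. After 48 or 96 h, viable cells counted twice per sample by Coulter counter, with trypan blue check. Cells at time t divided by cells seeded, relative to DMSO control as 100%. Mean and SD: four experiments for dose series (5, 10, 20 μM, 96 h), three for time course (5 or 10 μM).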

A-375 [9] = experiment: Antiproliferative activity against human A375 cells at 5 to 10 uM by trypan blue assay; format: functional, cell-based; conditions: TDE = time-dependent effect; method in brief: as §4
A-375 [10] = experiment: Induction of morphological differentiation in human A375 cells assessed as dentritic-like extension at 5 to 10 uM after 96 hrs by phase contrast microscopy
A-375 [11] = experiment: Antitumor activity against human A375 cells xenografted in athymic nude Harlan mouse assessed as reduced tumor growth at 20 mg/kg, ip administered daily 5 days pre week measured every other day
A-375 [12] = experiment: Antiproliferative activity against human A375 cells assessed as cell growth at 15 uM after 96 hrs by trypan blue assay; format: functional; conditions: A-375, 96 h, read-out: Activity; method in brief: as §3
A-375 [13] = experiment: Antiproliferative activity against human A375 cells after 96 hrs by trypan blue assay; format: functional, cell-based; method in brief: as §3
A-375 [14] = experiment: Antiproliferative activity against human A375 cells assessed as morphological changes at 5 to 10 uM after 96 hrs by phase contrast microscopy; format: functional, cell-based
Method in brief: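 A375 cultures in DMEM/10% FCS exposed to 5, 7.5 or 10 μM drug in DMSO; DMSO-only controls. Dendritic-like extensions scored under phase-contrast or bright-field microscopy.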

A-375 [15] = experiment: Induction of apoptosis in human A375 cells after 96 hrs by propidium iodide staining-based FACS analysis; format: functional, cell-based
Method in brief: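 A375 cells seeded at low (100 000) or high (300 000) density per 25 cm2 flask and cultured 96 h with 20 μM compound. Harvested for biparametric FACS: DNA content by PI uptake (linear) against side scatter (log); at least 10 000 cells per sample. Apoptotic fraction given as mean and SD of three experiments.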

A-375 [16] = experiment: Induction of apoptosis in human A375 cells assessed as necrotic cells at 25 uM after 96 hrs by propidium iodide staining-based FACS analysis; format: functional, cell-based

Cc1ccnc2c1NC(=O)c1cccnc1N2C1CC1 [NEVIRAPINE]
growth at 350 µM (A-375 [1]): 35% | Activity (A-375 [2]): 50% | Activity (A-375 [3]): Active | Activity (A-375 [4]): Active | Activity (A-375 [5]): inactive | Activity (A-375 [6]): inactive

CCC(c1nc(SC)[nH]c(=O)c1C)c1c(F)cccc1F (stereo not drawn)
growth at 25 µM (A-375 [7]): 40%

CCC(c1cc(O)nc(SC2CCCC2)n1)c1c(F)cccc1F (stereo not drawn)
growth at 25 µM (A-375 [7]): 22%

CCC(C)Sc1nc([C@H](CC)c2c(F)cccc2F)c(C)c(=O)[nH]1 (stereo partly drawn)
Activity (A-375 [8]): 70% | Activity (A-375 [9]): tde | Activity (A-375 [3]): Active | Activity (A-375 [4]): Active | Activity (A-375 [5]): inactive | Activity (A-375 [6]): Active | Activity (A-375 [10]): Active | Activity (A-375 [11]): Active

CCC(C)Sc1nc(C(CC)c2c(F)cccc2F)cc(=O)[nH]1 (stereo not drawn)
growth at 25 µM (A-375 [7]): 13%

O=C1Nc2ccc(Cl)cc2[C@@](C#CC2CC2)(C(F)(F)F)O1 [EFAVIRENZ]
growth at 15 µM (A-375 [12]): 51% | Activity (A-375 [11]): Active

CCC(c1nc(SC(C)C)[nH]c(=O)c1C)c1c(F)cccc1F (stereo not drawn)
growth at 25 µM (A-375 [7]): 12%

CCC(c1nc(SC2CCCC2)[nH]c(=O)c1C)c1c(F)cccc1F (stereo not drawn)
growth at 25 µM (A-375 [7]): 5%

CCC(c1nc(S)[nH]c(=O)c1C)c1c(F)cccc1F (stereo not drawn)
growth at 25 µM (A-375 [7]): 76%

CCC(c1cc(=O)[nH]c(SC)n1)c1c(F)cccc1F (stereo not drawn)
growth at 25 µM (A-375 [7]): 13%

CCC(c1cc(=O)[nH]c(S)n1)c1c(F)cccc1F (stereo not drawn)
growth at 25 µM (A-375 [7]): 100%

CCC(C)Sc1nc(C(CC)c2c(F)cccc2F)c(C)c(=O)[nH]1 (mixture of isomers)
Activity (A-375 [13]): Dose-dependent effect | growth at 25 µM (A-375 [7]): 5% | Activity (A-375 [14]): Active | Activity (A-375 [15]): Dose-dependent effect | Activity (A-375 [16]): Active | Activity (A-375 [11]): Active

CCC(C)Sc1nc([C@@H](CC)c2c(F)cccc2F)c(C)c(=O)[nH]1 (stereo partly drawn)
Activity (A-375 [8]): 70% | Activity (A-375 [9]): tde | Activity (A-375 [3]): Active | Activity (A-375 [4]): Active | Activity (A-375 [5]): inactive | Activity (A-375 [6]): Active | Activity (A-375 [10]): Active

CCC(c1cc(O)nc(SC(C)C)n1)c1c(F)cccc1F (stereo not drawn)
growth at 25 µM (A-375 [7]): 19%
